In the library only some 2.2% were active in any assay of this set; here they are far more common.
Wee1 degr inh = blocks degradation of human Wee1 kinase; AID 1321; reporter increase, % at 5 µM; hit rate 1.2% among 220,000; P30291; HeLa Luc-Wee1K328M stability, luciferase luminescence; 100% = proteasome inhibitor MG132 effect;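 active = activation above the mean of all tested compounds plus 3 SD, set per screening run, cut at about 8.8% in these data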;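 also: cells exposed to compound for 20 h before luminescence read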
FXIIa inh = factor XIIa (human) inhibition; P00748; purified FXIIa, Boc-QGR-AMC fluorogenic substrate, 2 h; inhibition, % at 5 µM; hit rate 0.3% among 220,000; in the data active = inhibition above about 40%
FXIa inh 1536 = inhibitors of human coagulation factor XIa; P03951; purified FXIa, Boc-Glu-Ala-Arg-AMC fluorogenic substrate; inhibition, % at 5 µM; hit rate 0.14% among 220,000; AID 798;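 active = inhibition of at least 40%; inactive = inhibition below 40%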;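 also: fluorescence of freed AMC excited at 355 nm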
thrombin 1536 = inhibitors of human thrombin | AID 1046 | alpha-thrombin, Boc-VPR-AMC fluorogenic substrate cleavage | hit rate 0.26% among 220,000 | inhibition, % at 5 µM | P00734;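 active = inhibition at or above 40%; inactive = inhibition below 40%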
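System: Human alpha-thrombin protein | Medium: pH 7.5 Tris (50 mM) with NaCl 150 mM, Tween 20 0.05% | Times: Enzyme reaction carried out at room temperature | Detection: AMC fluorescence, 355/460 nm | Evaluation: Percent inhibition scaled between no-compound controls and no-enzyme blanks | Benchmarks: Enzyme without compound as high, wells lacking enzyme as low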
KLK5 inh = blocks human kallikrein 5 protease activity | Q9Y337 | recombinant hK5, fluorogenic AMC substrate cleavage | inhibition, % at 5 µM | hit rate 0.59% among 210,000 | AID 873;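 active = inhibition of 40% or more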
Target sequence (Q9Y337 67-293 limits assumed): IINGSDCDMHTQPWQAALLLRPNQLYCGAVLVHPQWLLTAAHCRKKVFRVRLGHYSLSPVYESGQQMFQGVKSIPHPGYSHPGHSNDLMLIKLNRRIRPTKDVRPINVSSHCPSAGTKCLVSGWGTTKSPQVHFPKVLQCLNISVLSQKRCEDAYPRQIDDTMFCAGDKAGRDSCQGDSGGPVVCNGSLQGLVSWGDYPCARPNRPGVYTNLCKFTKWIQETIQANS
Wee1 degr conf = human Wee1 degradation inhibition, confirmation | HeLa Luc-Wee1K328M degradation, luminescence; vehicle 0%, proteasome-blocked wells 100% | activation, % at 5 µM | hit rate 4% among 1,100 | shares compounds with Wee1 degr inh; in the data active = activation above about 8.9%
Numbers stand for hits.

O=C(Nc1ccc(Br)cc1)c1cccc(S(=O)(=O)Nc2cnc3ccccc3c2)c1 was read as Wee1 degr inh inactive, FXIIa inh inactive, FXIa inh 1536 inactive, thrombin 1536 inactive and KLK5 inh inactive.
COC(=O)CS(=O)(=O)c1ccc(C)cc1 was read as Wee1 degr inh inactive, FXIIa inh inactive, FXIa inh 1536 inactive and KLK5 inh inactive.
O=C(Nc1cccnc1)c1sc2cccc(F)c2c1Cl was read as Wee1 degr inh 15, FXIIa inh inactive, FXIa inh 1536 inactive, thrombin 1536 inactive, KLK5 inh inactive and Wee1 degr conf inactive.
For CSCCC(NC(N)=O)C(=O)Nc1cccc(C#N)c1 (stereo not given) the results were Wee1 degr inh inactive, FXIIa inh inactive, FXIa inh 1536 inactive, thrombin 1536 inactive and KLK5 inh inactive.
For CN(CCc1ccccn1)C(=S)Nc1ccc(Cl)c(Cl)c1 the results were Wee1 degr inh 15, FXIIa inh inactive, FXIa inh 1536 inactive, thrombin 1536 inactive, KLK5 inh inactive and Wee1 degr conf inactive.
Screening Nc1c(S(=O)(=O)c2ccccc2)cnc2c(-c3ccc(F)cc3)cnn12 returned Wee1 degr inh inactive, FXIIa inh inactive, FXIa inh 1536 inactive, thrombin 1536 inactive and KLK5 inh inactive.
Screening CCOC(=O)C1(Cc2cccc(OC)c2)CCN(CC2CC=CCC2)CC1 (stereo not given) returned Wee1 degr inh 12, FXIIa inh inactive, FXIa inh 1536 inactive, thrombin 1536 inactive, KLK5 inh inactive and Wee1 degr conf inactive.
O=C(/C=C/c1ccccc1[N+](=O)[O-])NCc1ccncc1 was read as Wee1 degr inh inactive, FXIIa inh inactive, FXIa inh 1536 inactive, thrombin 1536 inactive and KLK5 inh inactive.
For CC(C)c1nnc(NC(=O)COc2ccccc2[N+](=O)[O-])s1 the results were Wee1 degr inh 23, FXIIa inh inactive, FXIa inh 1536 inactive, thrombin 1536 inactive, KLK5 inh inactive and Wee1 degr conf inactive.
`CCOC(=O)CN1CC23C=CC(O2)C(C(=O)Nc2ccc4c(c2)OCO4)C3C1=O` (stereo not given) gave Wee1 degr inh inactive, FXIIa inh inactive, FXIa inh 1536 inactive, thrombin 1536 inactive and KLK5 inh inactive.
Screening O=C(OCC(=O)N1CCc2ccccc2C1)c1cc(=O)[nH]c2ccccc12 returned Wee1 degr inh 16, FXIIa inh inactive, FXIa inh 1536 inactive, thrombin 1536 inactive, KLK5 inh inactive and Wee1 degr conf inactive.
Screening Cc1cc(=O)[nH]c(SCC(=O)N2CCN(S(=O)(=O)c3ccccc3)C2)n1 returned Wee1 degr inh inactive, FXIIa inh inactive, FXIa inh 1536 inactive, thrombin 1536 inactive and KLK5 inh inactive.
Screening O=C(NCCN1CCOCC1)C1CCC(=O)N1Cc1ccc(F)cc1 (stereo not given) returned Wee1 degr inh 11, FXIIa inh inactive, FXIa inh 1536 inactive, thrombin 1536 inactive, KLK5 inh inactive and Wee1 degr conf inactive.
Screening CCC1CCCCN1C(=S)NC1CCCCC1 (stereo not given) returned Wee1 degr inh 14, FXIIa inh inactive, FXIa inh 1536 inactive, thrombin 1536 inactive, KLK5 inh inactive and Wee1 degr conf inactive.
`Cc1ccc(-c2nnc(Nc3ccc4c(c3)OCO4)c3ccccc23)cc1S(=O)(=O)NC(C)C` gave Wee1 degr inh inactive, FXIIa inh inactive, FXIa inh 1536 inactive, thrombin 1536 inactive and KLK5 inh inactive.
`CCCCn1c(N2CCC(Cc3ccccc3)CC2)nc2c1c(=O)[nH]c(=O)n2C` gave Wee1 degr inh 13, FXIIa inh inactive, FXIa inh 1536 inactive, thrombin 1536 inactive, KLK5 inh inactive and Wee1 degr conf inactive.
`CCOc1ccc(C(C)=O)cc1CN1C(=O)NC(C)(C2CC2)C1=O` (stereo not given) gave Wee1 degr inh inactive, FXIIa inh inactive, FXIa inh 1536 inactive, thrombin 1536 inactive and KLK5 inh inactive.
Screening O=C(COC(=O)C1CC(=O)N(Cc2ccccc2)C1)Nc1ccccc1F (stereo not given) returned Wee1 degr inh inactive, FXIIa inh inactive, FXIa inh 1536 inactive, thrombin 1536 inactive and KLK5 inh inactive.
NS(=O)(=O)c1ccc(CCNC(=O)c2cc(-c3cccs3)nc3ccccc23)cc1 was read as Wee1 degr inh 12, FXIIa inh inactive, FXIa inh 1536 inactive, thrombin 1536 inactive, KLK5 inh inactive and Wee1 degr conf inactive.
Cc1cc(C)nc(NS(=O)(=O)c2ccc(CC(C)C)cc2)c1 was read as Wee1 degr inh inactive, FXIIa inh inactive, FXIa inh 1536 inactive, thrombin 1536 inactive and KLK5 inh inactive.

Bioassay records as filed in PubChem BioAssay.
